Source: publication PMC11903327 (Clinical and Translational Science, 2025)
Converted amounts (≈) assume the structure as drawn. Like-named read-outs stand apart in the source and are kept apart here.

How the values were obtained:
[1] = healthy subjects, cited from earlier work
[2] = Biopharmaceutical classification system; assay type: physicochemical; conditions: based on low aqueous solubility and high in vitro permeability
[3] = Phase 1 dose-escalation study, QD dosing; cited from earlier work
[4] = tested on: colorectal adenocarcinoma‐2 cell; conditions: colorectal adenocarcinoma-2 cells; cited from earlier work
[5] = ref Takeda data on file, cited from earlier work
pKa = assay type: physicochemical
[6] = assay type: in vivo, human; conditions: for CL/F: arithmetic mean (SD)
Method in brief: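 Healthy nonsmoking adults aged 18–55, BMI 18–29 kg/m2. Randomized fed/fasted crossover: single 5 mg oral dose fasted or 30 min after a high-fat breakfast (~800–1000 kcal, 50% fat), with ≥14-day washout. Period 3: rabeprazole 40 mg QD with breakfast for 6 days, then fasted 1 h before dosing. Plasma sampled pre-dose to 168 h, LC-MS/MS (1.00–750 ng/mL). Noncompartmental PK; mixed-effects geometric LSM ratios, 90% CIs.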

[7] = single oral radiolabeled fruquintinib 5 mg; cited from earlier work
[8] = Clinical mass balance study with radiolabelled fruquintinib; assay type: in vivo, human; conditions: single 5 mg dose in humans; inferred from metabolic profile
[9] = healthy Chinese subjects, fruquintinib 4 mg, cited from earlier work
[10] = assay type: in vivo, human
[11] = In vitro aqueous solubility in buffer systems across pH 1 to 6.8; assay type: physicochemical; conditions: 37 °C, thermodynamic from solid
[12] = clinical dose of 5 mg; cited from earlier work

## CNC(=O)c1c(C)oc2cc(Oc3ncnc4cc(OC)c(OC)cc34)ccc12 [Fruquintinib]
[1]; coadministration with a CYP3A inducer
  change in fruquintinib exposure: decreased
[1]; coadministration with a CYP3A inhibitor
  change in fruquintinib AUC or Cmax: no clinically meaningful change
[2]
  biopharmaceutical classification system (BCS) class: class 2
[3]
  maximum-tolerated dose: 4 mg
[4]
  apical-to-basolateral apparent permeability: 30 ×10⁻⁶ cm/s
  efflux ratio: ~1
[5]; simulated gastric fluids
  time stable in simulated gastric fluids: at least 1 h
[5]; simulated intestinal fluids
  time stable in simulated intestinal fluids: at least 3 h
pKa
  pKa: 2.78
[6]; fruquintinib 5 mg oral, under fed and fasted conditions
  time after dosing at which peak concentrations were achieved: approximately 4 h
[6]; healthy subjects, fruquintinib 5 mg
  effects of food or rabeprazole on fruquintinib PK: No clinically relevant effects
[6]; human, plasma, oral
  Tmax: 0.5 h
[6]; human, plasma, po, 5 mg
  Tmax: 4 h
[6]; single oral fruquintinib 5 mg + rabeprazole 40 mg, fasted
  CL/F: 15.6 (4.59) mL/min
[6]; single oral fruquintinib 5 mg, fasted (reference)
  CL/F: 17.1 (5.22) mL/min
[6]; single oral fruquintinib 5 mg, fed (high-fat meal)
  CL/F: 16.3 (4.32) mL/min
[6]; single oral fruquintinib 5 mg, fed (high-fat meal), median (minimum–maximum)
  Tmax: 4.00 (2.00–6.00) h
[7]
  dose recovered in feces: 30%
  unchanged fruquintinib in feces, of the administered dose: 5.34%
  unchanged fruquintinib in urine, of the administered dose: 0.50%
[8]
  fraction of the dose absorbed: > 85%
[9]
  effect of a high-fat meal on the PK of fruquintinib: no clinically significant effect
[9]; high-fat meal vs fasted
  least squares GMR (90% CI) for AUC0-inf: 97.2% (94.0%–100.4%)
  least squares GMR (90% CI) for Cmax: 82.9% (76.7%–89.5%)
[10]; all five AEs
  relation of AEs to fruquintinib: not related
  severity of AEs: mild
[10]; four of 14 subjects, five AEs, all treatment periods
  subjects reporting AEs: 29%
[10]; over time during the study
  changes in chemistry, hematology, urinalysis and coagulation laboratory test results: no clinically significant changes
[10]; with or without food or with rabeprazole
  tolerability: well tolerated
[11]; pH 1, simulated gastric fluid
  solubility at 48 h: 130 µg/mL (≈ 330 µM)
[11]; pH 4.5, aqueous buffer
  solubility at 48 h: 0.9 µg/mL (≈ 2.29 µM)
[11]; pH 6.8, aqueous buffer
  solubility at 48 h: 0.9 µg/mL (≈ 2.29 µM)

## CNC(=O)c1ccccc1Sc1ccc2c(/C=C/c3ccccn3)n[nH]c2c1 [axitinib]
[12]
  DDI (based on AUC) when combined with rabeprazole: no clinically meaningful DDI
  food effect: no clinically meaningful food effect
